Results on seven compounds are retold here after publication PMC7883929 (Molecular Vision, 2021).

Entries after “also recorded” stand apart in the source; their conditions may differ. Where two headings read alike, the source gives them in different places.

In assay [1] the test system is laser-induced glaucoma model in monkeys. As to conditions: at 6 h, cited from earlier work.
The test system of assay [2] is hTM-80 cells. The assay is described as follows: Superoxide dismutase activity assay. The format is cell-based, human. As to conditions: 100 µM, overnight/24 h.
In assay [3] the test system is normotensive rat eyes. As to the kind of experiment: IOP measurement in normotensive Sprague Dawley rats. Particulars: Travoprost 0.004% single eye drop, 6 h time point only. It is filed as in vivo. Summed up: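 Adult (10-week) female Sprague Dawley rats, n = 3/group, housed under dim light (90 lux) and dosed under a masked protocol. Each received a single 30 µl topical drop in PBS: saline vehicle, 0.004% travoprost positive control, or test compound. IOP was read by TonoLab rebound tonometry at 0, 3, 6, 24, 48 and 72 h. The contralateral eye served as control. Dosing was repeated three times per rat after 7-day washouts. Rank-sum test, mean ± SEM.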

The conditions of assay [4]: cited from earlier work.

Regarding `CC1(C)CC(O[N+](=O)[O-])CC(C)(C)N1[O]` [4-nitro-TEMPOL], in assay [1] (dose 150 µg/eye drop), the IOP lowering is on record as 20%. As to `O=[N+]([O-])OCC(CO[N+](=O)[O-])O[N+](=O)[O-]` [GTN, glyceryl trinitrate], the IOP lowering in assay [1] (dose 500 µg) was 13%. Consider `[NH-]c1c[n+](N2CCOCC2)no1` [SIN-1, Linsidomine], for which, in assay [2], the “SOD enzyme level (in words)” value is “did not increase the SOD enzyme; also recorded: did not increase the SOD level”. Still for that read-out and setting: under `CC1(C)CC(N)CC(C)(C)N1[O]` [SA-3, 4-amino TEMPOL] stands “the effect was comparable to that of a standard SOD mimetic SA-3 compound”.

`CC(C)OC(=O)CCC/C=C\C[C@@H]1[C@@H](/C=C/[C@@H](O)COc2cccc(C(F)(F)F)c2)[C@H](O)C[C@@H]1O` [Travoprost] returned an IOP lowering in assay [3] of 14%. For `O=C(CCC/C=C\C[C@@H]1[C@@H](CC[C@@H](O)CCc2ccccc2)[C@H](O)C[C@@H]1O)OCCCCO[N+](=O)[O-]` [LBN, Latanoprostene bunod], the IOP-lowering ability in assay [4] is −9.0 mm/Hg. Regarding `CC(C)OC(=O)CCC/C=C\C[C@@H]1[C@@H](CC[C@@H](O)CCc2ccccc2)[C@H](O)C[C@@H]1O` [latanoprost], the IOP-lowering ability in assay [4] is given as −7.7 mm/Hg.
